Laboratory results published in ChEMBL document CHEMBL1126267, “A novel synthesis and potent antiinflammatory activity of 4-hydroxy-2(1H)-oxo-1-phenyl-1,8-naphthyridine-3-carboxamides” (1992).

Key:
Format in all cases: functional
Rattus norvegicus [1] = assay: Compound was tested for the inhibition of rat reversed passive Arthus pleurisy after peroral administration of 100 mg/kg dose at 2.96 +/- 0.16*10e6 no of cells; details: route oral
In short: (§1)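 Male Wistar rats (about 250 g) were given compound orally before the antiserum. Under ether anesthesia, 0.2 mL rabbit anti-egg albumin antiserum was injected intrapleurally. After 30 min, egg albumin (15 mg/100 g body weight in 0.1 mL saline) was given iv. Rats were killed 4.5 h later and the thoracic cavity was rinsed with 5 mL saline. Exudate volume and infiltrated cell number were measured, with inhibition % versus controls as mean ± SEM.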

Rattus norvegicus [2] = assay: Compound was tested for the inhibition of rat reversed passive Arthus pleurisy after peroral administration of 100 mg/kg dose at 2.96*10e6 no of cells with 3.86*10e6 cells of control; details: route oral; in short: as §1
Rattus norvegicus [3] = assay: Compound was tested for the inhibition of rat reversed passive Arthus pleurisy after peroral administration of 100 mg/kg dose at 0.28 mL of exudate volume with 0.86 mL of control (injected intrapleurally); details: route oral; in short: as §1
Rattus norvegicus [4] = assay: Inhibition of Zymosan-induced rat's paw edema(ZPE) after peroral administration of 100 mg/kg dose.; details: route oral
In short: (§2)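 Male Wistar rats (about 150 g) were dosed orally with compound suspended in 5% arabic gum, 1 h before a subplantar hind-paw injection of 0.1 mL saline. The irritant was 1% zymosan for 33 or 1% λ-carrageenin for 34. Paw volume was measured by plethysmograph before dosing and at 4 h (zymosan) or 3 h (carrageenin). Swelling is relative to initial volume, as mean ± SEM. % inhibition is versus the control group's mean swelling.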

Rattus norvegicus [5] = assay: Compound was tested for the inhibition of Zymosan-induced rat's paw edema(ZPE) after peroral administration of 3 mg/kg dose; details: route oral
In short: (§3)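 Male Wistar rats weighing about 150 g were dosed orally with compound suspended in 5% arabic gum. 1 h later, 1% zymosan in 0.1 mL saline was injected subplantarly into the hind paw. Paw volume was measured by plethysmograph before dosing and 4 h after zymosan, with edema as the volume difference. Inhibition % was derived from mean swelling versus the control group.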

Rattus norvegicus [6] = assay: Compound was tested for the inhibition of arachidonic acid-induced rat's paw edema(APE) after peroral administration of 10 mg/kg dose; details: route oral
In short: (§4)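 Test: arachidonic acid paw edema in male Wistar rats of about 150 g. Oral dosing in 5% arabic gum came 1 h before subplantar injection of 1% arachidonic acid sodium salt in 0.1 mL saline into the hind paw. Plethysmograph paw volume was read before dosing and 1 h post-irritant, and edema = volume difference. % inhibition was taken from mean swelling against controls.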

Rattus norvegicus [7] = assay: Compound was tested for the inhibition of rat reversed passive Arthus pleurisy after peroral administration of 10 mg/kg dose at 4.30+/-0.41*10e6 no of cells; details: route oral; in short: as §1
Rattus norvegicus [8] = assay: Compound was tested for the inhibition of Zymosan-induced rat's paw edema(ZPE) after peroral administration of 10 mg/kg dose; details: po; in short: as §3
Rattus norvegicus [9] = assay: Compound was tested for the inhibition of Carrageenan rat's paw edema(CPE) after peroral administration of 10 mg/kg dose
Rattus norvegicus [10] = assay: Compound was tested for the inhibition of Carrageenan rat's paw edema(CPE) after peroral administration of 3 mg/kg dose; details: route oral
Rattus norvegicus [11] = assay: Compound was tested for the inhibition of arachidonic acid-induced rat's paw edema(APE) after peroral administration of 3 mg/kg dose; details: route oral; in short: as §4
Rattus norvegicus [12] = assay: Compound was tested for the inhibition of arachidonic acid-induced rat's paw edema(APE) after peroral administration of 30 mg/kg dose; details: route oral; in short: as §4
Rattus norvegicus [13] = assay: Compound was tested for the inhibition of rat reversed passive Arthus pleurisy after peroral administration of 10 mg/kg dose at 0.37+/-0.07 mL of exudate volume (injected intrapleurally); details: route oral; in short: as §1
Rattus norvegicus [14] = assay: Compound was tested for the inhibition of rat reversed passive Arthus pleurisy after peroral administration of 100 mg/kg dose at 0.28+/-0.06 mL of exudate volume (injected intrapleurally); details: route oral; in short: as §1
Rattus norvegicus [15] = assay: Compound was tested for the inhibition of rat reversed passive Arthus pleurisy after peroral administration of 25 mg/kg dose at 4.25+/-0.1*10e6 no of cells; details: route oral
In short: (§5)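 Male Wistar rats (about 250 g) under ether received 0.2 mL rabbit anti-egg-albumin antiserum intrapleurally. Thirty min later they got 15 mg EA/100 g body weight in 0.1 mL saline iv. Compounds were given orally beforehand. Rats were killed 4.5 h after induction and the thoracic cavity rinsed with 5 mL saline. Exudate volume and infiltrated cell count were read as mean ± SE. % inhibition is versus control.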

Rattus norvegicus [16] = assay: Compound was tested for the inhibition of rat reversed passive Arthus pleurisy after peroral administration of 25 mg/kg dose at 0.32+/-0.07 mL of exudate volume (injected intrapleurally); details: route oral; in short: as §5
Rattus norvegicus [17] = assay: Compound was tested for the inhibition of rat reversed passive Arthus pleurisy after peroral administration of 5 mg/kg dose at 0.4+/-0.04 mL of exudate volume (injected intrapleurally); details: route oral; in short: as §5
Rattus norvegicus [18] = assay: Compound was tested for the inhibition of rat reversed passive Arthus pleurisy after peroral administration of 5 mg/kg dose at 3.54+/-0.06*10e6 no of cells; details: route oral; in short: as §5
Rattus norvegicus [19] = assay: Antiinflammatory activity on Carrageenan rat's paw edema(CPE) after peroral administration of 10 mg/kg dose with control swelling of 75.8%; details: route oral
Rattus norvegicus [20] = assay: Antiinflammatory activity on Carrageenan rat's paw edema(CPE) after peroral administration of 100 mg/kg dose with control swelling of 64.2%; details: route oral
Rattus norvegicus [21] = assay: Antiinflammatory activity on Zymosan-induced rat's paw edema(ZPE) after peroral administration of 3 mg/kg dose with control swelling of 68.1%; details: route oral; in short: as §3
Rattus norvegicus [22] = assay: Compound was tested for the inhibition of arachidonic acid-induced rat's paw edema(APE) after peroral administration of 10 mg/kg dose with control swelling of 51.6%; details: route oral; in short: as §4
Rattus norvegicus [23] = assay: Compound was tested for the inhibition of arachidonic acid-induced rat's paw edema(APE) after peroral administration of 3 mg/kg dose with control swelling of 51.6%; details: route oral; in short: as §4
Rattus norvegicus [24] = assay: Compound was tested for the inhibition of arachidonic acid-induced rat's paw edema(APE) after peroral administration of 30 mg/kg dose with control swelling of 51.6%; details: route oral
Rattus norvegicus [25] = assay: Antiinflammatory activity on Zymosan-induced rat's paw edema(ZPE) after peroral administration of 30 mg/kg dose with control swelling of 68.1%; details: route oral; in short: as §3
Rattus norvegicus [26] = assay: Antiinflammatory activity on Zymosan-induced rat's paw edema(ZPE) after peroral administration of 100 mg/kg dose with control swelling of 71.7%; details: route oral; in short: as §3
Rattus norvegicus [27] = assay: Antiinflammatory activity on Carrageenan rat's paw edema(CPE) after peroral administration of 3 mg/kg dose with control swelling of 75.8%; details: route oral
Rattus norvegicus [28] = assay: Antiinflammatory activity on Carrageenan rat's paw edema(CPE) after peroral administration of 30 mg/kg dose with control swelling of 75.8%; details: route oral
Rattus norvegicus [29] = assay: Antiinflammatory activity on Zymosan-induced rat's paw edema(ZPE) after peroral administration of 10 mg/kg dose with control swelling of 68.1%; details: route oral; in short: as §3
Rattus norvegicus [30] = assay: Compound was tested for the inhibition of Zymosan-induced rat's paw edema(ZPE) after peroral administration of 30 mg/kg dose; details: route oral; in short: as §3
Rattus norvegicus [31] = assay: Inhibition of carrageenan-induced rat's paw edema (CPE) after peroral administration of 100 mg/kg dose.; details: route oral; in short: as §2

With `O=C(Nc1cccnc1)c1c(O)c2cccnc2n(-c2ccccc2)c1=O` as the compound, how does the inhibition in vivo at 100 mg/kg (Rattus norvegicus [1]) read?
The inhibition in vivo at 100 mg/kg was 30.5%.

And the inhibition in vivo at 100 mg/kg (Rattus norvegicus [2])?
Its inhibition in vivo at 100 mg/kg is 30.5%.

What about the inhibition in vivo at 100 mg/kg (Rattus norvegicus [3]) of the same compound?
Its inhibition in vivo at 100 mg/kg is 75.3%.

What about the inhibition in vivo at 100 mg/kg (Rattus norvegicus [4]) of the same compound?
The inhibition in vivo at 100 mg/kg was 30.3%.

And the inhibition in vivo at 3 mg/kg (Rattus norvegicus [5])?
Its inhibition in vivo at 3 mg/kg is 21.9%.

And the inhibition in vivo at 10 mg/kg (Rattus norvegicus [6])?
The inhibition in vivo at 10 mg/kg was 44%.

What about the inhibition in vivo at 10 mg/kg (Rattus norvegicus [7]) of the same compound?
The inhibition in vivo at 10 mg/kg was 41.2%.

What about the inhibition in vivo at 10 mg/kg (Rattus norvegicus [8]) of the same compound?
Its inhibition in vivo at 10 mg/kg is 25.4%.

And the inhibition in vivo at 10 mg/kg (Rattus norvegicus [9]; Rattus norvegicus, po)?
The inhibition in vivo at 10 mg/kg was 33.8%.

What about the Inhibition (Rattus norvegicus [9]; route oral, 10 mg/kg) of the same compound?
The Inhibition was 22.7%.

And the inhibition in vivo at 3 mg/kg (Rattus norvegicus [10])?
The inhibition in vivo at 3 mg/kg was 20.2%.

What about the inhibition in vivo at 3 mg/kg (Rattus norvegicus [11]) of the same compound?
The inhibition in vivo at 3 mg/kg was 40.9%.

And the inhibition in vivo at 30 mg/kg (Rattus norvegicus [12])?
The inhibition in vivo at 30 mg/kg was 40.7%.

What about the inhibition in vivo at 10 mg/kg (Rattus norvegicus [13]) of the same compound?
Its inhibition in vivo at 10 mg/kg is 55.7%.

And the inhibition in vivo at 100 mg/kg (Rattus norvegicus [14])?
Its inhibition in vivo at 100 mg/kg is 75.3%.

What about the inhibition in vivo at 25 mg/kg (Rattus norvegicus [15]) of the same compound?
The inhibition in vivo at 25 mg/kg was 42.1%.

And the inhibition in vivo at 25 mg/kg (Rattus norvegicus [16])?
Its inhibition in vivo at 25 mg/kg is 62.9%.

What about the inhibition in vivo at 5 mg/kg (Rattus norvegicus [17]) of the same compound?
Its inhibition in vivo at 5 mg/kg is 50%.

And the inhibition in vivo at 5 mg/kg (Rattus norvegicus [18])?
The inhibition in vivo at 5 mg/kg was 33.3%.

What about the Swelling (Rattus norvegicus [19]) of the same compound?
Its Swelling is 58.6%.

And the Swelling (Rattus norvegicus [20])?
Its Swelling is 44.4%.

What about the Swelling (Rattus norvegicus [21]) of the same compound?
Its Swelling is 53.2%.

And the Swelling (Rattus norvegicus [22])?
The Swelling was 28.9%.

And the Swelling (Rattus norvegicus [23])?
The Swelling was 30.5%.

And the Swelling (Rattus norvegicus [24])?
Its Swelling is 30.6%.

What about the Swelling (Rattus norvegicus [25]) of the same compound?
Its Swelling is 38.2%.

And the Swelling (Rattus norvegicus [26])?
The Swelling was 50%.

What about the Swelling (Rattus norvegicus [27]) of the same compound?
Its Swelling is 60.5%.

What about the Swelling (Rattus norvegicus [28]) of the same compound?
Its Swelling is 50.2%.

And the Swelling (Rattus norvegicus [29])?
Its Swelling is 50.8%.

What about the inhibition in vivo at 30 mg/kg (Rattus norvegicus [30]) of the same compound?
The inhibition in vivo at 30 mg/kg was 43.9%.

And the inhibition in vivo at 100 mg/kg (Rattus norvegicus [31])?
Its inhibition in vivo at 100 mg/kg is 30.8%.
